Reference: ChEMBL document CHEMBL3232916, “1-(4-Methoxyphenyl)-5-(3,4,5-trimethoxyphenyl)-1H-1,2,4-triazole-3-carboxamides: synthesis, molecular modeling, evaluation of their anti-inflammatory activity and ulcerogenicity” (Eur J Med Chem, 2014)

What was measured:
[1] = system: Rattus norvegicus; test: Antiinflammatory activity in albino rat assessed as inhibition of carrageenan-induced paw edema at 0.28 mmol/kg, po administered 30 mins before carrageenan challenge measured after 3 hrs relative to control; format: functional
How it was run: (§1)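 Male albino rats, n = 4 per group. Dosed orally as a suspension in 0.5% w/v CMC in water; controls received CMC alone. 0.1 mL of freshly prepared 1% carrageenan in saline was injected subplantar into the right hind paw 30 min after dosing, with saline in the left paw. Right paw thickness was read by Vernier caliper before and at 1–5 h. Result is % decrease in edema vs control, mean ± S.E.M.; one-way ANOVA.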

[2] = system: Rattus norvegicus; test: Ulcerogenic effect in albino rat assessed as ulcer index at 0.28 mmol/kg, po; format: toxicity, organism-based; conditions: in vivo
How it was run: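 Rat gastric ulcers were graded by area: level I <1 mm², level II 1–3 mm², level III >3 mm². Ulcer index = 1×(level I count) + 2×(level II) + 3×(level III). Reported as mean ± S.E.M., n = 4.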

[3] = system: Rattus norvegicus; test: Ulcerogenic effect in albino rat assessed as morphology using hematoxylin and eosin staining at 0.28 mmol/kg, po by light microscopic analysis; format: toxicity, organism-based; conditions: in vivo
How it was run: (§2)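 Stomach sections were dewaxed through graded alcohols to water and stained with haematoxylin for 5–7 min. They were differentiated 5–10 s in 1% HCl in 70% alcohol, then stained with 1% eosin for 10 min, with tap-water washes between steps. The sections were then examined by light microscopy for mucosal and glandular changes.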

[4] = system: Rattus norvegicus; test: Antiinflammatory activity in albino rat assessed as inhibition of carrageenan-induced paw edema at 0.28 mmol/kg, po administered 30 mins before carrageenan challenge measured after 3 hrs relative to celecoxib; format: functional; conditions: read-out: INH
How it was run: (§3)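 Calculated from the 3 h % edema inhibition in carrageenan paw edema (male albino rats, oral dosing in 0.5% CMC 30 min before 1% carrageenan subplantar injection). Expressed as % of the inhibition given by the reference drug in the same assay.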

[5] = system: Rattus norvegicus; test: Antiinflammatory activity in albino rat assessed as inhibition of carrageenan-induced paw edema at 0.28 mmol/kg, po administered 30 mins before carrageenan challenge measured after 4 hrs relative to control; format: functional; how it was run: as §1
[6] = system: Rattus norvegicus; test: Antiinflammatory activity in albino rat assessed as inhibition of carrageenan-induced paw edema at 0.28 mmol/kg, po administered 30 mins before carrageenan challenge measured after 1 hr relative to control; format: functional; how it was run: as §1
[7] = system: Rattus norvegicus; test: Antiinflammatory activity in albino rat assessed as inhibition of carrageenan-induced paw edema at 0.28 mmol/kg, po administered 30 mins before carrageenan challenge measured after 5 hrs relative to control; format: functional; how it was run: as §1
[8] = system: Rattus norvegicus; test: Antiinflammatory activity in albino rat assessed as inhibition of carrageenan-induced paw edema at 0.28 mmol/kg, po administered 30 mins before carrageenan challenge measured after 2 hrs relative to control; format: functional; how it was run: as §1
[9] = system: Rattus norvegicus; test: Antiinflammatory activity in albino rat assessed as inhibition of carrageenan-induced paw edema at 0.28 mmol/kg, po administered 30 mins before carrageenan challenge measured after 3 hrs relative to indomethacin; format: functional; conditions: read-out: INH; how it was run: as §3
[10] = system: Rattus norvegicus; test: Ulcerogenic effect in albino rat assessed as capillary inflammatory cells using hematoxylin and eosin staining at 0.28 mmol/kg, po by light microscopic analysis; format: toxicity, organism-based; conditions: in vivo; how it was run: as §2
[11] = system: Rattus norvegicus; test: Ulcerogenic effect in albino rat assessed as loss of mucosal membrane using hematoxylin and eosin staining at 0.28 mmol/kg, po by light microscopic analysis; format: toxicity, organism-based; conditions: in vivo; how it was run: as §2
[12] = system: Rattus norvegicus; test: Ulcerogenic effect in albino rat assessed as apoptotic glandular epithelial cells using hematoxylin and eosin staining at 0.28 mmol/kg, po by light microscopic analysis; format: toxicity, organism-based, Epithelial cell; conditions: in vivo; how it was run: as §2

| SMILES | inhibition in vivo at 280 µmol/kg [1] | UI [2] | Activity [3] | paw edema inhibition relative to celecoxib at 280 µmol/kg [4] | inhibition in vivo at 280 µmol/kg [5] | inhibition in vivo at 280 µmol/kg [6] | inhibition in vivo at 280 µmol/kg [7] | inhibition in vivo at 280 µmol/kg [8] | paw edema inhibition relative to indomethacin at 280 µmol/kg [9] | Activity [10] | Activity [11] | Activity [12] |
| --- | --- | --- | --- | --- | --- | --- | --- | --- | --- | --- | --- | --- |
| COc1ccc(-n2nc(C(=O)Nc3ccccc3C)nc2-c2cc(OC)c(OC)c(OC)c2)cc1 | 50% | 1.5 | Non-toxic | 74% | 46% | 19% | 47% | 30% | 64% |  |  |  |
| COc1ccc2c(c1)c(CC(=O)O)c(C)n2C(=O)c1ccc(Cl)cc1 [INDOMETHACIN] | 78% | 41 |  |  | 81% | 55% | 86% | 68% |  | Toxic | Toxic | Toxic |
